From ChEMBL document CHEMBL1921795, “Discovery, synthesis, and structure-activity relationship development of a series of N-4-(2,5-dioxopyrrolidin-1-yl)phenylpicolinamides (VU0400195, ML182): characterization of a novel positive allosteric modulator of the metabotropic glutamate receptor 4 (mGlu(4)) with oral efficacy in an …” (J Med Chem, 2011)
Active and inactive are the calls of the source.

Experiments:
[1] = molecular target: T1, Metabotropic glutamate receptor 4 (Homo sapiens, UniProt Q14833); test: Positive allosteric modulator activity at human mGlu4 receptor expressed in CHO cells expressing Gqi5 by calcium mobilization assay
[2] = molecular target: T1, Metabotropic glutamate receptor 4; test: Positive allosteric modulation of human mGlu4 receptor expressed in CHO cells coexpressing Gqi5 assessed as potentiation of glutamate-induced calcium mobilization relative to (-)-PHCCC; assay type: functional, cell-based
Outline: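 CHO cells stably expressing human mGlu4 with chimeric Gqi5, plated overnight, loaded 45 min at 37 °C with 1 µM Fluo-4 AM. Compound (10-point, 1:3 dilutions) was added about 2.5 min before an EC20 glutamate, then EC80 glutamate 2 min later. Ca2+ fluorescence read at 470/540 nm. Four-parameter logistic fit.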

[3] = molecular target: Metabotropic glutamate receptor 4 (Rattus norvegicus, UniProt P31423); test: Positive allosteric modulator activity at rat mGlu4 receptor by thallium flux assay
[4] = molecular target: Metabotropic glutamate receptor 4 (Rattus norvegicus) (UniProt P31423); test: Positive allosteric modulator activity at rat mGlu4 receptor by thallium flux assay at 30 uM relative to glutamate
Cytochrome P450 2D6 = Cytochrome P450 2D6 (Homo sapiens, UniProt P10635); test: Inhibition of CYP2D6 in human liver microsomes using […] as substrate; assay type: ADME, Microsome
Outline: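 Pooled human liver microsomes (0.1 mg/mL) with probe cocktail (phenacetin 10 µM, diclofenac 5 µM, dextromethorphan 5 µM, midazolam 2 µM) in 0.1 M phosphate pH 7.4; compound 100 nM–30 µM in duplicate, 15 min preincubation at 37 °C, then 1 mM NADPH for 8 min. LC/MS/MS of metabolite formation; IC50 derived.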

Cytochrome P450 3A4 = Cytochrome P450 3A4 (Homo sapiens, UniProt P08684); test: Inhibition of CYP3A4 in human liver microsomes using […] as substrate; assay type: ADME, Microsome
Nucleic Acid = test: Ratio of drug level in brain to plasma in ip dosed rat; assay type: ADME, organism-based
[5] = molecular target: Metabotropic glutamate receptor 4 (Rattus norvegicus) (UniProt P31423); test: Positive allosteric modulation of rat mGlu4 receptor assessed as potentiation of glutamate-induced thallium flux relative to (-)-PHCCC; set-up: concentration or dose not given beside the values
Plasma [6] = test: Fraction unbound in rat plasma by equilibrium dialysis; assay type: ADME, cell-free
Outline: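 Rat plasma spiked with compound, equilibrium dialysis against 25 mM phosphate buffer pH 7.4 for 4 h at 37 °C with shaking; both chambers matrix-matched, acetonitrile-extracted and quantified by LC/MS/MS; triplicate.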

Cytochrome P450 1A2 = molecular target: T2, Cytochrome P450 1A2 (Homo sapiens, UniProt P05177); test: Inhibition of CYP1A2 in human liver microsomes using phenacetin as substrate
T2 sequence (P05177 whole entry): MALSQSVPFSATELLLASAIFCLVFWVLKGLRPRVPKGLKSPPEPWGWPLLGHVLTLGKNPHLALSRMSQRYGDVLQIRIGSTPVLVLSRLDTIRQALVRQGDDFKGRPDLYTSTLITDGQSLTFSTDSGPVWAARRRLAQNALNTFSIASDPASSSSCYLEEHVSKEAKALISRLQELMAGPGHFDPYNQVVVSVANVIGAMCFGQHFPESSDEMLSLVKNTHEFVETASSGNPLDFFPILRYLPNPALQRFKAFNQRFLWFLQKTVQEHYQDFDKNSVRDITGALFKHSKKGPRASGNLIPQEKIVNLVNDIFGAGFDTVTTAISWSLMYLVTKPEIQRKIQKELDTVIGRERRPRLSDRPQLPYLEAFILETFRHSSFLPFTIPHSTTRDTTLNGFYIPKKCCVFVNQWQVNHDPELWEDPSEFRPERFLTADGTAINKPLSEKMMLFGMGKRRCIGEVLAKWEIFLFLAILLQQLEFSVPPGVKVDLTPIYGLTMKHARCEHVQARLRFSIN

Cytochrome P450 2C9 = Cytochrome P450 2C9 (Homo sapiens, UniProt P11712); test: Inhibition of CYP2C9 in human liver microsomes using diclofenac as substrate
[7] = molecular target: Metabotropic glutamate receptor 1 (Rattus norvegicus) (UniProt P23385); test: Activity at rat mGlu1 at 10 uM by calcium mobilization assay; assay type: functional
Outline: (§1)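 HEK cells expressing rat mGlu1 (plated 15,000 cells/well in DMEM, 10% dialyzed FBS, 20 mM HEPES). Fluo-4 calcium mobilization. Compound at 10 µM added, then 2.5 min later a full glutamate concentration-response. Left shift >2-fold scored as potentiation; right shift >2-fold or ≥75% drop in max response scored as antagonism.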

[8] = molecular target: Metabotropic glutamate receptor 2 (Rattus norvegicus) (UniProt P31421); test: Activity at rat mGlu2 at 10 uM by thallium flux assay
Outline: (§2)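 HEK-293 cells co-expressing rat mGlu2, 3, 7 or 8 with GIRK channels, thallium flux read-out. Compound at 10 µM added, then 2.5 min later a full concentration-response of glutamate (L-AP4 for mGlu7). Left shift >2-fold scored as potentiation; right shift >2-fold or ≥75% drop in max response scored as antagonism.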

[9] = molecular target: Metabotropic glutamate receptor 3 (Rattus norvegicus) (UniProt P31422); test: Activity at rat mGlu3 at 10 uM by thallium flux assay; outline: as §2
[10] = molecular target: Metabotropic glutamate receptor 8 (Rattus norvegicus) (UniProt P70579); test: Positive allosteric modulator activity at rat mGlu8 receptor at 10 uM by thallium flux assay relative to glutamate
[11] = molecular target: Metabotropic glutamate receptor 1 (Rattus norvegicus) (UniProt P23385); test: Antagonist activity at rat mGlu1 at 10 uM by calcium mobilization assay; assay type: functional; outline: as §1
[12] = molecular target: Metabotropic glutamate receptor 2 (Rattus norvegicus) (UniProt P31421); test: Antagonist activity at rat mGlu2 at 10 uM by thallium flux assay; assay type: functional; outline: as §2
[13] = molecular target: Metabotropic glutamate receptor 3 (Rattus norvegicus) (UniProt P31422); test: Antagonist activity at rat mGlu3 at 10 uM by thallium flux assay; assay type: functional; outline: as §2
[14] = molecular target: Metabotropic glutamate receptor 5 (Rattus norvegicus) (UniProt P31424); test: Antagonist activity at rat mGlu5 receptor at 10 uM by calcium mobilization assay; assay type: functional
Outline: (§3)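 HEK cells expressing rat mGlu5, calcium mobilization by double addition. 10 µM compound or vehicle was added, then a full glutamate concentration-response 2.5 min later. A left shift >2-fold was scored as potentiation. A right shift >2-fold or ≥75% loss of maximum was scored as antagonism. Mean ± SEM of three experiments in singlicate.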

[15] = molecular target: Metabotropic glutamate receptor 7 (Rattus norvegicus) (UniProt P35400); test: Antagonist activity at rat mGlu7 receptor at 10 uM by thallium flux assay; assay type: functional; outline: as §2
[16] = molecular target: Metabotropic glutamate receptor 8 (Rattus norvegicus) (UniProt P70579); test: Antagonist activity at rat mGlu8 receptor at 10 uM by thallium flux assay; assay type: functional; outline: as §2
[17] = molecular target: Metabotropic glutamate receptor 1 (Rattus norvegicus) (UniProt P23385); test: Positive allosteric modulator activity at rat mGlu1 receptor expressed in human HEK293 at 10 uM by calcium mobilization assay; assay type: functional, cell-based; outline: as §1
[18] = molecular target: Metabotropic glutamate receptor 2 (Rattus norvegicus) (UniProt P31421); test: Positive allosteric modulator activity at rat mGlu2 receptor at 10 uM by thallium flux assay; outline: as §2
[19] = molecular target: Metabotropic glutamate receptor 3 (Rattus norvegicus) (UniProt P31422); test: Positive allosteric modulator activity at rat mGlu3 receptor at 10 uM by thallium flux assay; outline: as §2
[20] = molecular target: Metabotropic glutamate receptor 5 (Rattus norvegicus) (UniProt P31424); test: Positive allosteric modulation of rat mGlu5 receptor expressed in human HEK293 cells assessed as potentiation of glutamate-induced calcium mobilization at 10 uM relative to (-)-PHCCC; assay type: functional, cell-based; outline: as §3
[21] = molecular target: T3, Metabotropic glutamate receptor 6 (Homo sapiens, UniProt O15303); test: Positive allosteric modulator activity at human mGlu6 receptor assessed as potentiation of glutamate-induced thallium flux at 10 uM relative to (-)-PHCCC
Outline: (§4)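 Cells expressing human mGlu6 with GIRK channels, thallium flux double-addition protocol. 10 µM compound or vehicle was added, then a full glutamate concentration-response 2.5 min later. A left shift >2-fold was scored as potentiator activity. A right shift >2-fold or max depression ≥75% was scored as antagonist activity. Mean ± SEM of three experiments in singlicate.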

[22] = molecular target: Metabotropic glutamate receptor 7 (Rattus norvegicus) (UniProt P35400); test: Positive allosteric modulator activity at rat mGlu7 receptor assessed as potentiation of glutamate-induced thallium flux at 10 uM relative to (-)-PHCCC
[23] = molecular target: Metabotropic glutamate receptor 8 (Rattus norvegicus) (UniProt P70579); test: Positive allosteric modulator activity at rat mGlu8 receptor at 10 uM by thallium flux assay; outline: as §2
Rattus norvegicus [24] = test: Reversal of haloperidol-induced catalepsy in Sprague-Dawley rat at 0.1 to 30 mg/kg, po administered 60 mins after haloperidol-challenge measured after 30 mins; assay type: functional, organism-based
Outline: (§5)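 Male Sprague-Dawley rats (275–300 g). Haloperidol 0.75 mg/kg i.p. (in 8.5% lactic acid, pH 6) given 60 min before oral compound (0.1–56.6 mg/kg) or vehicle (10% Tween 80). Catalepsy tested 30 min later: forepaws placed on a horizontal bar 6 cm high; latency to remove paws timed, 30 s cutoff.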

[25] = molecular target: T3, Metabotropic glutamate receptor 6; test: Antagonist activity at human mGlu6 receptor at 10 uM by thallium flux assay
[26] = Intrinsic clearance in human hepatic microsomes; assay type: ADME, Microsome; conditions: human liver microsomes
[27] = Intrinsic clearance in rat hepatic microsomes at 1 uM by LC/MS/MS analysis; assay type: ADME, Microsome; conditions: rat liver microsomes
Plasma [28] = test: Fraction unbound in human plasma; assay type: ADME, cell-free
Brain = test: Fraction unbound in rat brain homogenate by equilibrium dialysis; assay type: ADME, tissue-based
Cytochrome P450 2C19 = Cytochrome P450 2C19 (Homo sapiens, UniProt P33261); test: Inhibition of CYP2C19 in human liver microsomes using S-mephenytoin as substrate; assay type: ADME, Microsome
[29] = molecular target: T3, Metabotropic glutamate receptor 6; test: Positive allosteric modulator activity at human mGlu6 receptor at 10 uM by thallium flux assay; outline: as §4
Rattus norvegicus [30] = test: Reversal of haloperidol-induced catalepsy in Sprague-Dawley rat at 56.6 mg/kg, po administered 60 mins after haloperidol-challenge measured after 30 mins; assay type: functional, organism-based; set-up: dose 56.6 mg/kg; outline: as §5

Metabotropic glutamate receptor 1 (Rattus norvegicus), sequence (P23385 19-1199 limits assumed): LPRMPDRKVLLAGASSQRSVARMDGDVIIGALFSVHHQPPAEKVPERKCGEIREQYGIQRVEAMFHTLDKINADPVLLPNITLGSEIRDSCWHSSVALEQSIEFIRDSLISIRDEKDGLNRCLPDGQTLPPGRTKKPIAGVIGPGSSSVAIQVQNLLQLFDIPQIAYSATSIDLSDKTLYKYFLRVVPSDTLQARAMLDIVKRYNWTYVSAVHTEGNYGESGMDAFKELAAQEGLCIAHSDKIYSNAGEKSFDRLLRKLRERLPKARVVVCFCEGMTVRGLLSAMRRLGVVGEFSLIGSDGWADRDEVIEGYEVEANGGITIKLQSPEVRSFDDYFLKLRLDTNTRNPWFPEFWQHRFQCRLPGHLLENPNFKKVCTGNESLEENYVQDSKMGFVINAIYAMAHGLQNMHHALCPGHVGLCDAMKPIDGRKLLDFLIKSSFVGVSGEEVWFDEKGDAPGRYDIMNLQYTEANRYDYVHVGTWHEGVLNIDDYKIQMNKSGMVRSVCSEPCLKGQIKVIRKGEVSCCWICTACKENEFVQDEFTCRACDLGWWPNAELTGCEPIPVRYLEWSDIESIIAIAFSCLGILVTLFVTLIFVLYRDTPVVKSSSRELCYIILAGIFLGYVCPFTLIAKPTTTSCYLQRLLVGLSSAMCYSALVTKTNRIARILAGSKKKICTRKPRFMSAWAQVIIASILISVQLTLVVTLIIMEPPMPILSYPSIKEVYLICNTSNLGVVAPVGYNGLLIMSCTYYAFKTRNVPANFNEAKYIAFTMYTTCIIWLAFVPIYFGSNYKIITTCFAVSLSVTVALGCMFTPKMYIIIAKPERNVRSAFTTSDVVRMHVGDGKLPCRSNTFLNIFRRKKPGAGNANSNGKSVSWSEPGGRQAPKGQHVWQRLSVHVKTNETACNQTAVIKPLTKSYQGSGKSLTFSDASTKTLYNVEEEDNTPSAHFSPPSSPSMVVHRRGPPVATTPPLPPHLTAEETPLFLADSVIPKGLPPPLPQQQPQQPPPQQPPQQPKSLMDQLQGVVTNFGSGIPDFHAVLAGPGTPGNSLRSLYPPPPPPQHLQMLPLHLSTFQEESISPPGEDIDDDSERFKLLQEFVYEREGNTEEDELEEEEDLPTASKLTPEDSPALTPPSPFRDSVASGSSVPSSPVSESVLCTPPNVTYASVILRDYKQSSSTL
Metabotropic glutamate receptor 3 (Rattus norvegicus), sequence (P31422 23-879 limits assumed): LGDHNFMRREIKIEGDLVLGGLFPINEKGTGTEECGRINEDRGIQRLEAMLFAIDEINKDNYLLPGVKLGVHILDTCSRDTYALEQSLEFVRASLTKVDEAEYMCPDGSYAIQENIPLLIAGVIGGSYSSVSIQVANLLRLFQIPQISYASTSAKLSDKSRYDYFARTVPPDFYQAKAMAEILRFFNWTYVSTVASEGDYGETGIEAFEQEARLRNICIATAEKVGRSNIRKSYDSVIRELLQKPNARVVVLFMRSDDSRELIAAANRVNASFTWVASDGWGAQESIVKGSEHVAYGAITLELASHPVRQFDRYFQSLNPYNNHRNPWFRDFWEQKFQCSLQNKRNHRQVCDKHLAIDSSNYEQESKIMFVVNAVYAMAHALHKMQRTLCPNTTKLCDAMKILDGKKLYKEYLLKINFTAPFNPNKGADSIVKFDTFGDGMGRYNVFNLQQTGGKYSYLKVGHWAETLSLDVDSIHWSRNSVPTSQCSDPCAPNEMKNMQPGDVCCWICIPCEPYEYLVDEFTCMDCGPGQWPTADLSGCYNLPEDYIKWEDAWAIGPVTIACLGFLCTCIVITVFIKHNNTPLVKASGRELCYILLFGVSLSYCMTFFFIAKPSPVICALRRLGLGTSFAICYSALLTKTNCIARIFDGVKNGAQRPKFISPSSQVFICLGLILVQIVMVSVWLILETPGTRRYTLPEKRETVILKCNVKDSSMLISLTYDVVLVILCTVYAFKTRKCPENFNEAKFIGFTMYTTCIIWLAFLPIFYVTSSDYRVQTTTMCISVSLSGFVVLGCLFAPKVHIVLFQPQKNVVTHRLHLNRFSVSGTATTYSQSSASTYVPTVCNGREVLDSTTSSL
Metabotropic glutamate receptor 8 (Rattus norvegicus), sequence (P70579 whole entry): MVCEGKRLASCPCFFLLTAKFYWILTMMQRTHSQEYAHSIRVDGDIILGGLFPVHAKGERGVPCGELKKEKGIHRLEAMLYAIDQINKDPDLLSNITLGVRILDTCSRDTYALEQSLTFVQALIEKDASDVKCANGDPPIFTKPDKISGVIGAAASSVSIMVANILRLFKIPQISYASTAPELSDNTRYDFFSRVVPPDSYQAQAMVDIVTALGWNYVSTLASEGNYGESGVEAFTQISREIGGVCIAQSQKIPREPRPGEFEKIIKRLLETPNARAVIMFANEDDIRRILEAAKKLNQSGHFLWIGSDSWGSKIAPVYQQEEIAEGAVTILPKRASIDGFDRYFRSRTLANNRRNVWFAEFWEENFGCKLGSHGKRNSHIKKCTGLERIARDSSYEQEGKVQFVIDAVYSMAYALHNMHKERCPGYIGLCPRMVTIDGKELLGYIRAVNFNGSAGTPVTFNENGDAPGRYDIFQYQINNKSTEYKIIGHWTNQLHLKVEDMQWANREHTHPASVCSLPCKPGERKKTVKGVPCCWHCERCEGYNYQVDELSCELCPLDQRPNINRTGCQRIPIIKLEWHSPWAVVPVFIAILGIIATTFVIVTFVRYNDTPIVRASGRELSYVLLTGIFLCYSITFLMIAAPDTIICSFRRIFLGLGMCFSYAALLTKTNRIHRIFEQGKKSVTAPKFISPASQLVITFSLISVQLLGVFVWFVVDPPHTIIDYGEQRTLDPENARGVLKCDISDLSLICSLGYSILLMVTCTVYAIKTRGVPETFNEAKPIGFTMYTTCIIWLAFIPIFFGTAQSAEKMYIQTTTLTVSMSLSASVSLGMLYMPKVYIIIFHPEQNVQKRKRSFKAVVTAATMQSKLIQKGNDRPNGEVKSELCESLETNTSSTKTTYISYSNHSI
Metabotropic glutamate receptor 4 (Rattus norvegicus), sequence (P31423 whole entry): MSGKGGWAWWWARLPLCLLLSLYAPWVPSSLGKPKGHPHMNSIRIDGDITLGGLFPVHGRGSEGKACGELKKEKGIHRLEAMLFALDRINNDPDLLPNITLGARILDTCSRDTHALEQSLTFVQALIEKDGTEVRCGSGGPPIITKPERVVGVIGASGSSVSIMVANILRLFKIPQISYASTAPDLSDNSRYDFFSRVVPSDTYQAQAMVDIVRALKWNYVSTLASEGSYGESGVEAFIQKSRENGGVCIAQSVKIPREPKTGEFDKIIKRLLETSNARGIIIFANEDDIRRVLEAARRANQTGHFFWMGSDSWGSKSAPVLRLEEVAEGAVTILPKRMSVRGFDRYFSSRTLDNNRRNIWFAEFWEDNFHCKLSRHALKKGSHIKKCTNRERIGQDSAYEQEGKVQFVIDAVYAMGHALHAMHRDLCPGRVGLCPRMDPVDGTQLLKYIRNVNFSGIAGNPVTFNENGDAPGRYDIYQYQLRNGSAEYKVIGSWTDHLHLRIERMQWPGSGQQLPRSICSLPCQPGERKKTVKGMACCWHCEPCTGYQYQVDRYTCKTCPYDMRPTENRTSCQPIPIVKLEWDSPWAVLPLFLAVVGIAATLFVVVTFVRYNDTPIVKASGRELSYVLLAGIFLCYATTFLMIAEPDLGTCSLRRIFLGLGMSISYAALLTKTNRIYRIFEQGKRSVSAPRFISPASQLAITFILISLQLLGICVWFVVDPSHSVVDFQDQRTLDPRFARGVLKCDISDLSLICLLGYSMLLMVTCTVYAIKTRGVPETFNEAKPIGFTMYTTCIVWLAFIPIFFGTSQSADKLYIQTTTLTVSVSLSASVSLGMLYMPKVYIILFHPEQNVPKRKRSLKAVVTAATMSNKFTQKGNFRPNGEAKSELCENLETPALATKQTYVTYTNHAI
T1 sequence (Q14833 whole entry): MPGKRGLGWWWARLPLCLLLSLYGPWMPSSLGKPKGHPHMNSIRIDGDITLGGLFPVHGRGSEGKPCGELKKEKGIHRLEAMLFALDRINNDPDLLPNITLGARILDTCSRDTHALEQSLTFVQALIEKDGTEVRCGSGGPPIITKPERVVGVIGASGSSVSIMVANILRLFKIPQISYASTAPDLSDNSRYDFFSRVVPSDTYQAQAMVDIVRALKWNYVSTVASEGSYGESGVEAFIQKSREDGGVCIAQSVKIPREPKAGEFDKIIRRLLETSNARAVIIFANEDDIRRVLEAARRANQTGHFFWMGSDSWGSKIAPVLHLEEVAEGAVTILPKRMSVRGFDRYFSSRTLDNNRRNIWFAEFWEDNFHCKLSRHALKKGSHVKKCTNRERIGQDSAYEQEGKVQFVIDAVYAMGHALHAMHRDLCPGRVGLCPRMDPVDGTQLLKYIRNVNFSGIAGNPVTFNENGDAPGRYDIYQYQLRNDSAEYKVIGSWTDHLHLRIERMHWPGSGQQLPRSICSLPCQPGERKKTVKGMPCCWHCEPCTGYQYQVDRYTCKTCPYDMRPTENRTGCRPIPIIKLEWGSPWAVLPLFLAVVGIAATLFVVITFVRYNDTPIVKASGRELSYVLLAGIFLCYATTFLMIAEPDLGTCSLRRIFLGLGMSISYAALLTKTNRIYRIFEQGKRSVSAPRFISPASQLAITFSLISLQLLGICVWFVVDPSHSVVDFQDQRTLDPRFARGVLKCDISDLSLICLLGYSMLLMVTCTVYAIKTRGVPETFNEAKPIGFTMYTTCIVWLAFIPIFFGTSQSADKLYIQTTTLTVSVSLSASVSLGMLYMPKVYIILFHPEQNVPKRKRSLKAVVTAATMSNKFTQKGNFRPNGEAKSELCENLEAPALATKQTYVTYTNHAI
Metabotropic glutamate receptor 4 (Rattus norvegicus, UniProt P31423), sequence (P31423 whole entry): as the sequence (P31423 whole entry) above

In the case of `O=C(Nc1ccc(N2S(=O)(=O)c3ccccc3S2(=O)=O)cc1)c1ccccn1`, the EC50 [1] is reported as 0.136 µM, the Activity [2] is reported as 99.7% and the EC50 [3] is reported as 0.165 µM. For the same molecule, the fold change (FC) [4] was 5.2, the IC50 (Cytochrome P450 2D6) was > 30 µM and the IC50 (Cytochrome P450 3A4) was > 30 µM. It also gave a BPR (Nucleic Acid) of 0.085, an Activity [5] of 124% and a Fu (Plasma [6]) of 3.8%. The IC50 (Cytochrome P450 1A2) was > 30 µM and the IC50 (Cytochrome P450 2C9) was > 30 µM.

With `O=C(Nc1ccc(N2C(=O)[C@@H]3[C@H](C2=O)[C@@H]2C=C[C@H]3C2)c(Cl)c1)c1ccccn1` (mixture of isomers) [listing 1 of 2 here] the Activity [2] was 122%, the Activity [5] was 120% and the Activity [7] was “inactive”. For the same molecule, the Activity [8] was “inactive”, the Activity [9] was “inactive” and the Activity [10] was “inactive”. The Activity [11] was “inactive”, the Activity [12] was “inactive” and the Activity [13] was “inactive”. For the same molecule, the Activity [14] was “inactive”, the Activity [15] was “inactive” and the Activity [16] was “inactive”. For the same molecule, the Activity [17] was “inactive”, the Activity [18] was “inactive” and the Activity [19] was “inactive”. It also gave an Activity [20] of 64.3%, an Activity [21] of 45.8% and an Activity [22] of 64%. The Activity [23] was “inactive”, the Activity (Rattus norvegicus [24]) was “Active” and the Activity [25] was “inactive”.

With `O=C(Nc1ccc(N2C(=O)[C@@H]3[C@H](C2=O)[C@@H]2C=C[C@H]3C2)c(Cl)c1)c1ccccn1` (mixture of isomers) [listing 2 of 2 here] the IC50 (Cytochrome P450 2D6) was > 30 µM, the CLint scaled [26] was 19.7 mL/min/kg and the CLint scaled at 1 µM [27] was 53 mL/min/kg. For the same molecule, the Fu (Plasma [28]) was 4.1%, the Fu (Plasma [6]) was 3.2% and the Fu (Brain) was 7.6%. For the same molecule, the IC50 (Cytochrome P450 2C19) was > 30 µM, the EC50 [29] was > 10 µM and the IC50 (Cytochrome P450 1A2) was > 30 µM. The IC50 (Cytochrome P450 2C9) was > 30 µM.

In the case of `Cc1cc(C)n(-c2cc(NC(=O)CN3CCN(C)CC3)nc(-c3ccco3)n2)n1`, the Activity (Rattus norvegicus [30]) is reported as “Active”.
